pIC50: −log10 of the molar value. Active and inactive are the calls of the source. The calls are words filed in the database; no cut-off is given here.
Assays:
[1] = biological target: T1, DNA topoisomerase 1 (Homo sapiens) (UniProt P11387); experiment: Poison activity at human topoisomerase 1 assessed as induction of relaxation of pHOT1 DNA substrate at 100 to 1000 uM incubated for 30 mins by ethidium bromide dye-based agarose gel electrophoresis analysis
T1 sequence (whole entry): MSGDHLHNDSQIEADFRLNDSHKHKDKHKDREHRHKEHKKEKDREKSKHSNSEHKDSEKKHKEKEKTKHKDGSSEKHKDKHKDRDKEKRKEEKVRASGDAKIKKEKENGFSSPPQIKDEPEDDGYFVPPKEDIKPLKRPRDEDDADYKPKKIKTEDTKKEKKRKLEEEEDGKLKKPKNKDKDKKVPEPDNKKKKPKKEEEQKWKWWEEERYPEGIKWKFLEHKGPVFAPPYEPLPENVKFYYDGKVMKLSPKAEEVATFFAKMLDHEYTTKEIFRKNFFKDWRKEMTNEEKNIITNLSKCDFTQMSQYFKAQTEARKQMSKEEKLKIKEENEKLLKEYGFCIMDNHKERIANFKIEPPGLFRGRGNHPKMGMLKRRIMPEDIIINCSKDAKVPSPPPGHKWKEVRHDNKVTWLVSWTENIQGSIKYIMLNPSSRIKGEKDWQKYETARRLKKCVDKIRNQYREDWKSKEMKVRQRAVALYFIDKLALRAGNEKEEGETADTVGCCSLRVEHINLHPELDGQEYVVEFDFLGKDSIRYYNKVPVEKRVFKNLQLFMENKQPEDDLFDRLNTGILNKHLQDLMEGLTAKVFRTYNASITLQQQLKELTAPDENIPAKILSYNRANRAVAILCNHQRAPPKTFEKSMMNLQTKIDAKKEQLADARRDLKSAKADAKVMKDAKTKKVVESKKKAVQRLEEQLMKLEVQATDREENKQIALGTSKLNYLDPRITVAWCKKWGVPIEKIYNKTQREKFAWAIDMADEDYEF
In short: (§1)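 pHOT1 (100 ng) relaxed first with topo I (3 units) in 10 mM Tris-HCl pH 7.5, 1 mM EDTA, 30 min at 37 °C. Compound then added for a further 30 min at 37 °C; amsacrine positive control at 100–1000 μM. Stopped with 1% SDS and run on 1% agarose at 15 V/cm for 12–15 h. EtBr-stained and imaged.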

MCF-10A = experiment: Cytotoxicity against human MCF10A cells after 72 hrs by cell counting kit-8 analysis; assay type: cell-based
In short: (§2)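 Cells seeded at 2×10^5 or 1×10^5 per well, grown overnight in medium with 10% FBS at 37 °C, 5% CO₂, then FBS-starved 4 h. Graded compound concentrations given for 72 h. CCK-8 then added for 4 h and absorbance read at 450 nm. IC50 from a four-parameter logistic fit; mean ± S.D. of three experiments, each in triplicate.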

T47D = experiment: Cytotoxicity against human T47D cells after 72 hrs by cell counting kit-8 analysis; assay type: functional, cell-based; in short: as §2
HCT-15 = experiment: Cytotoxicity against human HCT15 cells after 72 hrs by cell counting kit-8 analysis; assay type: functional, cell-based; settings: HCT-15, 72 h; in short: as §2
[2] = biological target: T1, DNA topoisomerase 1 (Homo sapiens); experiment: Inhibition of human recombinant DNA topoisomerase 1-mediated DNA relaxation at 100 uM incubated for 30 mins using pBR322 DNA substrate by ethidium bromide dye-based agarose gel electrophoresis relative to control camptothecin
In short: (§3)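 pBR322 (100 ng) with recombinant human topo I (0.4 units) in 10 mM Tris-HCl pH 7.9, 150 mM NaCl, 0.1% BSA, 1 mM spermidine, 5% glycerol, 30 min at 37 °C. Stopped with sarcosyl/glycerol/dye and run on 1% agarose/TAE at 15 V for 7 h. EtBr-stained; supercoiled DNA quantified as % inhibition. Relative values are the ratio to the camptothecin control.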

[3] = biological target: T1, DNA topoisomerase 1 (Homo sapiens); experiment: Inhibition of human recombinant DNA topoisomerase 1-mediated DNA relaxation at 20 uM incubated for 30 mins using pBR322 DNA substrate by ethidium bromide dye-based agarose gel electrophoresis relative to control camptothecin; in short: as §3
[4] = biological target: DNA topoisomerase 2-alpha (Homo sapiens) (UniProt P11388); experiment: Inhibition of human DNA topoisomerase 2 alpha-mediated DNA relaxation at 100 uM incubated for 30 mins using pBR322 DNA substrate by ethidium bromide dye-based agarose gel electrophoresis relative to control etoposide
In short: (§4)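 Stopped with EDTA and run on 1% agarose/TAE at 25 V for 4 h. EtBr-stained; supercoiled DNA quantified as % inhibition. Relative values are the ratio to the etoposide control.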

Sus scrofa [5] = species on record: Sus scrofa; experiment: Inhibition of porcine brain tubulin polymerization at 10 uM after 61 mins by spectroscopic analysis
In short: (§5)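 Porcine brain tubulin at 1.5 mg/mL final in cold PEM buffer (80 mM Na-PIPES pH 6.9, 1 mM MgCl₂, 30% glycerol, 1 mM EGTA) with 1 mM GTP. Compounds were dissolved in DMSO and diluted in PEM. They were pre-warmed 2 min at 37 °C before tubulin was added. DMSO vehicle and paclitaxel controls. A340 was read each minute for 61 min at 37 °C.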

[6] = biological target: T1, DNA topoisomerase 1 (Homo sapiens); experiment: Inhibition of human recombinant DNA topoisomerase 1-mediated DNA relaxation at 100 uM incubated for 30 mins using pBR322 DNA substrate by ethidium bromide dye-based agarose gel electrophoresis; in short: as §3
[7] = biological target: T1, DNA topoisomerase 1 (Homo sapiens); experiment: Inhibition of human recombinant DNA topoisomerase 1-mediated DNA relaxation at 20 uM incubated for 30 mins using pBR322 DNA substrate by ethidium bromide dye-based agarose gel electrophoresis; in short: as §3
[8] = biological target: DNA topoisomerase 2-alpha (Homo sapiens) (UniProt P11388); experiment: Inhibition of human DNA topoisomerase 2 alpha-mediated DNA relaxation at 100 uM incubated for 30 mins using pBR322 DNA substrate by ethidium bromide dye-based agarose gel electrophoresis; in short: as §4
Sus scrofa [9] = species on record: Sus scrofa; experiment: Induction of porcine brain tubulin polymerization at 10 uM after 61 mins by spectroscopic analysis; in short: as §5
[10] = biological target: DNA topoisomerase 2-alpha (Homo sapiens) (UniProt P11388); experiment: Inhibition of human DNA topoisomerase 2 alpha-mediated DNA relaxation at 20 uM incubated for 30 mins using pBR322 DNA substrate by ethidium bromide dye-based agarose gel electrophoresis relative to control etoposide; in short: as §4
[11] = biological target: DNA topoisomerase 2-alpha (Homo sapiens) (UniProt P11388); experiment: Inhibition of human DNA topoisomerase 2 alpha-mediated DNA relaxation at 20 uM incubated for 30 mins using pBR322 DNA substrate by ethidium bromide dye-based agarose gel electrophoresis; in short: as §4
Sus scrofa [12] = species on record: Sus scrofa; experiment: Inhibition of porcine brain tubulin polymerization at 15 uM after 61 mins by spectroscopic analysis; in short: as §5
[13] = biological target: T1, DNA topoisomerase 1 (Homo sapiens); experiment: Poison activity at topoisomerase 1 (unknown origin) assessed as […] in enzyme mediated DNA cleavage complex formation by measuring increase in nicked DNA level at 500 uM using supercoiled pBR322 plasmid DNA as substrate after 20 mins by ethidium bromine dye-based agarose gel electrophoresis analysis
In short: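 Supercoiled pBR322 (100 ng) pre-reacted 10 min with topo I (3 units), then compound added for 20 min at 37 °C. Stopped with 0.5% sarcosyl and digested with proteinase K at 45 °C for 30 min, then heated 2 min at 70 °C. Run on 1.5% agarose/TAE containing 0.5 μg/mL EtBr; nicked DNA versus DMSO control, CPT as poison control.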

[14] = biological target: T1, DNA topoisomerase 1 (Homo sapiens); experiment: Poison activity at topoisomerase 1 in human T47D cells assessed as induction of induction of DNA damage by measuring tail DNA levels at 10 uM after 24 hrs by SYBR Green staining-based comet assay; assay type: cell-based
In short: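 T47D cells seeded at 1×10^5 per well and treated 24 h, then trypsinized and suspended in ice-cold PBS. Embedded in low-melting agarose, lysed 30 min at 4 °C and alkaline-unwound (pH > 13) 30 min at r.t. Alkaline electrophoresis 20 min at 15 V, then SYBR Green stain and fluorescence microscopy. Read-out is % tail DNA versus untreated and CPT controls.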

[15] = biological target: T1, DNA topoisomerase 1 (Homo sapiens); experiment: Poison activity at topoisomerase 1 in human T47D cells assessed as induction of induction of DNA damage by measuring tail DNA levels at 5 uM after 24 hrs by SYBR Green staining-based comet assay; assay type: cell-based
In short: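 T47D cells seeded 1 x 10⁵ per well, treated 24 h, trypsinised, resuspended in ice-cold PBS, embedded in low-melting agarose on slides. Lysed 30 min at 4 °C in the dark, alkaline unwinding (pH > 13) 30 min at r.t., alkaline electrophoresis 20 min at 15 V, SYBR Green staining, fluorescence microscopy; % tail DNA versus untreated control.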

DNA = experiment: Binding affinity to […] (unknown origin) at 100 uM preincubated for 30 mins in presence of Hoechst 33342 followed by compound addition measured after 30 mins by fluorescence assay; assay type: nucleic-acid assay
In short: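 ctDNA (30 µM final) pre-mixed with Hoechst 33342 (1 µg/mL final) in 10 mM Tris (pH 7.2), 30 min at r.t. with shaking. Compound then added (0–100 μM series; DMSO 1% in all wells, DMSO-only control) and incubated 30 min at r.t. Fluorescence read at 361 nm excitation, emission spectrum 400–600 nm.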

[16] = biological target: T1, DNA topoisomerase 1 (Homo sapiens); experiment: Poison activity at human topoisomerase 1 assessed as induction of relaxation of pHOT1 DNA substrate at 1000 uM incubated for 30 mins by ethidium bromide dye-based agarose gel electrophoresis analysis; in short: as §1
[17] = biological target: T1, DNA topoisomerase 1 (Homo sapiens); experiment: Inhibition of DNA topoisomerase-1 in human T47D cells assessed as decrease in free topoisomerase-1 levels incubated for 2 hrs by band depletion assay; assay type: cell-based
In short: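 T47D cells seeded at 2×10^5 in 60-mm plates. On day 2 they were treated 2 h at 37 °C, harvested by trypsin and held in PBS containing the same compound concentration. Lysis in 62.5 mM Tris-HCl pH 6.8, 1 mM EDTA, 2% SDS with sonication, then centrifuged. 50 µg protein run on 8% SDS-PAGE; Western blot for free topo I with ECL detection.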

[18] = biological target: T1, DNA topoisomerase 1 (Homo sapiens); experiment: Inhibition of free DNA topoisomerase-1 in human T47D cells at 50 uM assessed as suppression of camptothecin-induced decrease in free topoisomerase-1 levels pre-treated before camptothecin addition and measured after 2 hrs by band depletion assay; assay type: cell-based

Chain of DNA topoisomerase 2-alpha (Homo sapiens) (P11388 whole entry): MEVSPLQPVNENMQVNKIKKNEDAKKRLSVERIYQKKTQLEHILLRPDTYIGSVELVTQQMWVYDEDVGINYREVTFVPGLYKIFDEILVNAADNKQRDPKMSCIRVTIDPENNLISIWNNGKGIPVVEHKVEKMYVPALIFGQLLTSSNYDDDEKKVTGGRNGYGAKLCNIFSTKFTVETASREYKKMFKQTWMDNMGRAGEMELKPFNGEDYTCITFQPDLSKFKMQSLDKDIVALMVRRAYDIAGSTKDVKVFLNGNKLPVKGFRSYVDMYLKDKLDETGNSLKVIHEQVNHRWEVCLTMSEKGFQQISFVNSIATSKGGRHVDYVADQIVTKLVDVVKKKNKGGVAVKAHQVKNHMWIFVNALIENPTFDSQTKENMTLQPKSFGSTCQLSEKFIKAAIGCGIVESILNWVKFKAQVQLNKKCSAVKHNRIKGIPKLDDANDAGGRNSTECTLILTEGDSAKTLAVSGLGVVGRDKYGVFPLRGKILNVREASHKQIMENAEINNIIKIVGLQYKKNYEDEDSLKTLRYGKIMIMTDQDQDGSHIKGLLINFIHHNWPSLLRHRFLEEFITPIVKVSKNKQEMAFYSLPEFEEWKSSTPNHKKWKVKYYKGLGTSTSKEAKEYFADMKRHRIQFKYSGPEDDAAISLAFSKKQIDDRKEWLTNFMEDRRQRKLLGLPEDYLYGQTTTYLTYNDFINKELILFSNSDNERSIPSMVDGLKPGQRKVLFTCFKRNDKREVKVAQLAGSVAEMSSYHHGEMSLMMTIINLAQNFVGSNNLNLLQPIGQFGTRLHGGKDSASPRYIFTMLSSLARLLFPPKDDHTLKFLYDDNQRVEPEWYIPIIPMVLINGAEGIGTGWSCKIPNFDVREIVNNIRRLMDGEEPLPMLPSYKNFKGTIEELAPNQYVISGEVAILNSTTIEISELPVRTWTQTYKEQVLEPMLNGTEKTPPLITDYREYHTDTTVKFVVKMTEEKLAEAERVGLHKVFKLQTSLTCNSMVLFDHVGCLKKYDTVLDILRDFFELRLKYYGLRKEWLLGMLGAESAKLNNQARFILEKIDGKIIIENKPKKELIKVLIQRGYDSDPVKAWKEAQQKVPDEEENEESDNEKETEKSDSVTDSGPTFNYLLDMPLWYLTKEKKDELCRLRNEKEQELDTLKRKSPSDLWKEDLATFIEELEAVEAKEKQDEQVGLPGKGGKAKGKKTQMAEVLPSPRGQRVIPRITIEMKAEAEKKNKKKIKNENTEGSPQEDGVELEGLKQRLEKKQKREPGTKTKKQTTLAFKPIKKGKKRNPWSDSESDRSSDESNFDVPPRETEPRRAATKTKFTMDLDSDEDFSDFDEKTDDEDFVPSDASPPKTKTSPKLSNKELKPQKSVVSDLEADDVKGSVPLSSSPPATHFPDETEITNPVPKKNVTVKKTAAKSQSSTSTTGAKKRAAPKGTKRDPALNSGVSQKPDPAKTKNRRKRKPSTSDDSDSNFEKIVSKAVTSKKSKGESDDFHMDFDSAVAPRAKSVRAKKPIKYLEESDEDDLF

Row | Compound | pIC50 (MCF-10A) | pIC50 (T47D) | pIC50 (HCT-15) | Ratio [2] | Ratio [3] | Ratio [4] | inhibition (Sus scrofa [5]) | inhibition [6] | inhibition [7] | inhibition [8] | Tubulin polymerization induction (Sus scrofa [9]) | also measured
1 | COc1cc(NS(C)(=O)=O)ccc1Nc1c2ccccc2nc2ccccc12 |  |  |  |  |  |  |  |  |  |  |  | Activity [1]: Active
2 | COc1cc(OC)cc(-c2cc3ccc(N(C)C)cc3c(-c3cccc(N)c3)n2)c1 | 4.38 | 5.44 | 5.60 | 1.12 | 2.5 | 0.04 | inactive | 73.1% | 71.5% | 2.5% | inactive | 
3 | CC(=O)O[C@H]1C(=O)[C@@]2(C)[C@H]([C@H](OC(=O)c3ccccc3)[C@]3(O)C[C@H](OC(=O)[C@H](O)[C@@H](NC(=O)c4ccccc4)c4ccccc4)C(C)=C1C3(C)C)[C@]1(OC(C)=O)CO[C@@H]1C[C@@H]2O |  |  |  |  |  |  |  |  |  |  |  | Activity (Sus scrofa [9]): Active
4 | COc1ccc(/C=C\c2cc(OC)c(OC)c(OC)c2)cc1O |  |  |  |  |  |  | 100% |  |  |  |  | 
5 | COc1cc(OC)cc(-c2cc3ccccc3c(-c3cccc(O)c3)n2)c1 | 5.17 | 6.12 | 6.08 | 0 |  | 0.59 | inactive | 0% |  | 37.3% | inactive | Ratio [10]: 0.9; inhibition [11]: 30.9%
6 | COc1ccc(-c2cc3cc(C)ccc3c(-c3cccc(N)c3)n2)c(C)c1 | 5.24 | 6.13 | 5.56 | 1.22 | 2.53 | 0.06 |  | 79.7% | 72.4% | 4.1% | inactive | inhibition (Sus scrofa [12]): Active; Activity [13]: inactive; Activity [14]: 9.43%; Activity [15]: 5.82%; Activity (DNA): inactive; Activity [16]: inactive; inhibition [17]: inactive; inhibition [18]: Active
7 | CC[C@@]1(O)C(=O)OCc2c1cc1n(c2=O)Cc2cc3ccccc3nc2-1 |  |  |  |  |  |  |  |  |  |  |  | Activity [15]: 25%
8 | COc1ccc(-c2cc3cc(C)ccc3c(-c3cccc(O)c3)n2)c(C)c1 | 5.30 | 6.25 | 5.76 | 1.13 | 2.46 | 0.2 | Active | 73.4% | 70.4% | 12.3% | inactive | 
9 | COc1cc(OC)cc(-c2cc3ccccc3c(-c3ccc(O)cc3)n2)c1 | 5.14 | 6.11 | 5.56 | 0 |  | 0.82 | inactive | 0% |  | 51.2% | inactive | Ratio [10]: 1.17; inhibition [11]: 40%

Source: ChEMBL document CHEMBL4251575, “Design, synthesis, and biological evaluation of 1,3-diarylisoquinolines as novel topoisomerase I catalytic inhibitors” (Eur J Med Chem, 2018)
